Reference: ChEMBL document CHEMBL5032526 (Eur J Med Chem, 2021)

Legend:
Ebolavirus [1] = experiment: Antiviral activity against Ebola virus trVLP infected in human Huh-7 cells pretreated for 1 hrs followed by viral infection and measured after 24 hrs by dual luciferase reporter assay; type: functional, organism-based; conditions: Orthoebolavirus
Method in brief: (§1)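 Huh-7 cells were transfected in suspension with EBOV VP35, NP, VP30 and L plasmids plus constitutive firefly (ce-FF). At 24 h, compounds were added in triplicate (0-50 µM, 2-fold series) for 1 h before trVLP infection.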

Ebolavirus [2] = experiment: Antiviral activity against Ebola virus constitutively expressed firefly infected in human Huh-7 cells expressing pretreated for 1 hrs followed by viral infection and measured after 24 hrs by dual luciferase reporter assay; type: functional, organism-based; conditions: Orthoebolavirus; method in brief: as §1
SARS-CoV-2 [3] = experiment: Antiviral activity against SARS Cov-2 USA/WA1/2020 infected in Vero E6 cells assessed as reduction in virus-induced cytopathic effect preincubated for 1 hr followed by viral infection and measured after 48 hrs post infection; type: functional, organism-based; conditions: Severe acute respiratory syndrome coronavirus 2, USA/WA1/2020, Vero C1008
[4] = Selectivity index, ratio of CC50 for human Huh-7 cells to IC50 for Antiviral activity against Ebola virus trVLP infected in human Huh-7 cells; type: toxicity, cell-based; conditions: read-out: Ratio CC50/IC50
Huh-7 = experiment: (§2) Cytotoxicity against human Huh-7 cells assessed as reduction in cell viability measured after 24 hrs by CellTiter-Glo analysis; type: cell-based; conditions: huh-7, 24 h
SARS-CoV-2 [5] = experiment: Antiviral activity against SARS coronavirus 2 USA/WA1/2020 infected in Calu-3 cells assessed as reduction in virus-induced cytopathic effect preincubated for 1 hr followed by viral infection and measured after 48 hrs; type: functional, organism-based; conditions: Severe acute respiratory syndrome coronavirus 2, USA/WA1/2020, Calu-3
SARS-CoV-2 [6] = experiment: Antiviral activity against SARS Cov-2 USA_WA1/2020 infected in HAE cells measured upto 72 hrs by qRT-PCR method; type: functional, organism-based; conditions: Severe acute respiratory syndrome coronavirus 2, USA_WA1/2020, HAE
[7] = (§3) Cytotoxicity against human Calu-3 cells assessed as reduction in cell viability after 48 hrs by Cell-Tox green based fluorescence assay; conditions: Calu-3 cells
Method in brief: (§4)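 Calu3 cells (1 x 10^4) were plated and exposed 24 h later to 3-fold serial compound dilutions. At 48 h, CellTox Green fluorescence was read, and CC50 was fitted by four-parameter nonlinear regression.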

[8] = Metabolic stability in human plasma assessed as drug degradation at 10 uM after 1 hr by LC-QTOF-MS analysis; type: ADME, cell-free; conditions: read-out: Drug degradation
Method in brief: (§5)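 Compound (10 µM) was incubated in human plasma at 37 °C, with aliquots taken from 0 to 24 h. Proteins were precipitated with cold ethanol (30 min, -20 °C), and samples were centrifuged and concentrated. Analysis was by LC-QTOF-MS with a ±0.1 m/z EIC window, and % digestion was calculated from peak area relative to 0 min.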

[9] = Metabolic stability in human plasma assessed as compound remaining at 10 uM after 2 hrs by LC-QTOF-MS analysis; type: ADME, cell-free; method in brief: as §5
SARS-CoV-2 [10] = experiment: Antiviral activity against SARS Cov-2 USA_WA1/2020 infected in human Calu-3 cells measured upto 72 hrs by qRT-PCR method; type: functional, organism-based; conditions: Severe acute respiratory syndrome coronavirus 2, USA_WA1/2020, Calu-3, 72 h
Ebolavirus [11] = experiment: Antiviral activity against wild type Ebola virus infected in human HeLa cells assessed as reduction in viral infection measured after 24 hrs by Hoechst 33342 staining based microscopic analysis; type: functional, organism-based; conditions: Orthoebolavirus
[12] = as §2; type: cell-based; conditions: Huh-7 cells
[13] = Selectivity index, ratio of CC50 for human Huh-7 cells to IC50 for Antiviral activity against Ebola virus constitutively expressed firefly; type: toxicity; conditions: read-out: Ratio CC50/IC50
[14] = Selectivity index, ratio of CC50 for African green monkey Vero E6 cells to IC50 for Antiviral activity against SARS coronavirus 2 USA/WA1/2020 infected in Vero E6 cells assessed as reduction in virus-induced cytopathic effect; type: toxicity, cell-based, Vero C1008; conditions: read-out: Ratio CC50/IC50
Calu-3 = experiment: as §3; conditions: calu-3, 48 h; method in brief: as §4
[15] = Selectivity index, ratio of CC50 for human Calu-3 cells to IC50 for Antiviral activity against SARS coronavirus 2 USA/WA1/2020 infected in human Calu3 cells assessed as reduction in virus-induced cytopathic effect; type: toxicity, cell-based; conditions: read-out: Ratio CC50/IC50
[16] = Metabolic stability in human plasma assessed as compound remaining at 10 uM after 4 hrs by LC-QTOF-MS analysis; type: ADME, cell-free; conditions: read-out: Stability; method in brief: as §5

SMILES | IC50 (Ebolavirus [1]) [µM] | IC50 (Ebolavirus [2]) [µM] | IC50 (SARS-CoV-2 [3]) [µM] | selectivity ratio [4] | CC50 (Huh-7) [µM] | IC50 (SARS-CoV-2 [5]) [µM] | EC50 (SARS-CoV-2 [6]) [µM] | CC50 at 48 h [7] [µM] | metabolised at 1 h, 10 µM [8] [%] | remaining at 2 h, 10 µM ([9]; read-out: Stability) [%] | EC50 (SARS-CoV-2 [10]) [µM] | IC50 (Ebolavirus [11]) [µM] | CC50 at 24 h [12] [µM] | selectivity ratio [13] | selectivity ratio [14] | CC50 (Calu-3) [µM] | selectivity ratio [15] | Stability ([9]; 2 h, 10 µM) | remaining at 4 h, 10 µM [16] [%]
CCSCCCCCCCCCCCC(=O)O | > 50 | > 50 | > 50 | > 50 | > 50 | – | – | – | – | – | – | – | – | – | – | – | – | – | –
CCCCCCCCCCOCCC(=O)O | > 50 | > 50 | > 50 | > 50 | > 50 | – | – | – | – | – | – | – | – | – | – | – | – | – | –
CCC(CC)COC(=O)[C@H](C)N[P@](=O)(OC[C@H]1O[C@@](C#N)(c2ccc3c(N)ncnn23)[C@H](O)[C@@H]1O)Oc1ccccc1 | 0.32 | 24 | 0.85 | – | – | 0.06 | 0.01 | > 50 | 13 | 47 | 0.28 | 1 | > 50 | – | – | – | – | – | –
CCSCCCCCCCCCCCC(=O)O[C@@H]1[C@H](O)[C@@H](CO[P@@](=O)(N[C@H](C)C(=O)OCC(CC)CC)Oc2ccccc2)O[C@@]1(C#N)c1ccc2c(N)ncnn12 | 0.25 | 29 | 3.5 | 164 | 41 | – | – | – | – | – | – | – | – | 1.41 | > 14.2 | – | – | – | –
CCCCCCCCCCOCCC(=O)O[C@@H]1[C@H](O)[C@@H](CO[P@@](=O)(N[C@H](C)C(=O)OCC(CC)CC)Oc2ccccc2)O[C@@]1(C#N)c1ccc2c(N)ncnn12 | 0.3 | 36 | 4.6 | 50 | 15 | – | – | – | – | – | – | – | – | 0.417 | > 10.9 | – | – | – | –
CCCCCCCCCCOCCC(=O)O[C@H]1[C@@H](O)[C@](C#N)(c2ccc3c(N)ncnn23)O[C@@H]1CO[P@@](=O)(N[C@H](C)C(=O)OCC(CC)CC)Oc1ccccc1 | 0.16 | 14 | 2 | 46.3 | 7.4 | 0.18 | – | – | – | – | – | – | – | 0.529 | > 25.6 | 34.3 | > 191 | – | –
CCCCCCCCCCCCCCCC(=O)O[C@@H]1[C@H](O)[C@@H](CO[P@@](=O)(N[C@H](C)C(=O)OCC(CC)CC)Oc2ccccc2)O[C@@]1(C#N)c1ccc2c(N)ncnn12 | 7.2 | > 50 | – | > 6.94 | > 50 | 3.6 | – | – | – | – | – | – | – | – | – | > 50 | > 13.9 | – | –
CCC(CC)COC(=O)[C@@H](C)N[P@](=O)(OC[C@H]1O[C@@](C#N)(c2ccc3c(N)ncnn23)[C@H](O)[C@@H]1OC(=O)CCCCCCCCCCCN=[N+]=[N-])Oc1ccccc1 | 0.45 | > 50 | 3 | 44.4 | 20 | 0.51 | – | – | – | – | – | 0.83 | – | – | > 16.6 | > 50 | > 98 | Stable | 77.9
CCCCCCCCCCCCCCCC(=O)O[C@H]1[C@@H](O)[C@](C#N)(c2ccc3c(N)ncnn23)O[C@@H]1CO[P@@](=O)(N[C@H](C)C(=O)OCC(CC)CC)Oc1ccccc1 | 2.9 | > 50 | – | > 172 | > 50 | 1.6 | – | – | – | – | – | – | – | – | – | > 50 | > 32.3 | – | –
CCCCCCCCCCCCCC(=O)O[C@H]1[C@@H](OC(=O)CCCCCCCCCCCCC)[C@](C#N)(c2ccc3c(N)ncnn23)O[C@@H]1CO[P@@](=O)(N[C@H](C)C(=O)OCC(CC)CC)Oc1ccccc1 | 12.1 | > 50 | 31 | > 4.13 | > 50 | – | – | – | – | – | – | – | – | – | > 1.59 | – | – | – | –
[N-]=[N+]=NCCCCCCCCCCCC(=O)O | > 50 | > 50 | > 50 | > 50 | > 50 | – | – | – | – | – | – | – | – | – | – | – | – | – | –
CCC(CC)COC(=O)[C@@H](C)N[P@](=O)(OC[C@H]1O[C@@](C#N)(c2ccc3c(N)ncnn23)[C@H](OC(=O)CCCCCCCCCCCN=[N+]=[N-])[C@@H]1O)Oc1ccccc1 | 0.5 | > 50 | 4.6 | 54 | – | – | – | – | – | – | – | 0.19 | 27 | – | > 10.9 | – | – | – | –
CCCCCCCCCCCCCC(=O)O[C@H]1[C@@H](O)[C@](C#N)(c2ccc3c(N)ncnn23)O[C@@H]1CO[P@@](=O)(N[C@H](C)C(=O)OCC(CC)CC)Oc1ccccc1 | 0.71 | > 50 | 2.3 | > 70.4 | > 50 | 0.24 | – | – | – | – | – | – | – | – | > 22.1 | > 50 | > 208 | – | –
CCCCCCCCCCCCCC(=O)O[C@@H]1[C@H](O)[C@@H](CO[P@@](=O)(N[C@H](C)C(=O)OCC(CC)CC)Oc2ccccc2)O[C@@]1(C#N)c1ccc2c(N)ncnn12 | 0.67 | > 50 | 2.4 | > 74.6 | > 50 | 0.29 | – | – | – | – | – | – | – | – | > 20.7 | > 50 | > 172 | – | –
CCSCCCCCCCCCCCC(=O)O[C@H]1[C@@H](O)[C@](C#N)(c2ccc3c(N)ncnn23)O[C@@H]1CO[P@@](=O)(N[C@H](C)C(=O)OCC(CC)CC)Oc1ccccc1 | 0.28 | > 50 | 2.4 | 82.1 | 23 | 0.25 | – | – | – | – | – | – | – | – | > 20.5 | > 50 | > 200 | – | –
CCCCCCCCCCCCCC(=O)O [MYRISTIC ACID] | > 50 | > 50 | > 50 | > 50 | > 50 | – | – | – | – | – | – | – | – | – | – | – | – | – | –
